The nature of data set [1]: Potentiation of paclitaxel-mediated cytotoxicity against human KBVIN cells assessed as cell viability at 10 uM after 72 hrs by SRB method relative to control. The format is functional. The settings on record: read-out: Activity.
Data set [2] concerns KB. In words: Potentiation of paclitaxel-mediated cytotoxicity against human KB cells assessed as cell viability at 10 uM after 72 hrs by SRB method relative to control. In kind it is functional. The settings on record: read-out: Activity. On the technique in general: The SRB assay estimates cell density from bound dye.
A short description of data set [3]: Cytotoxicity against human KBVIN cells assessed as cell viability at 10 uM after 72 hrs by SRB method relative to control. In kind it is cell-based. The settings on record: read-out: Activity.
The nature of data set [4]: Cytotoxicity against human DU145 cells assessed as cell viability at 10 ug/ml. In kind it is cell-based, DU-145. Conditions: read-out: Activity; call rule not given here.
Data set [5] can be described thus: Cytotoxicity against human KB cells assessed as cell viability at 10 ug/ml. In kind it is cell-based. Conditions: read-out: Activity.
Data set [6] is described as follows: Cytotoxicity against human KB cells assessed as cell viability at 10 uM after 72 hrs by SRB method relative to control. The format is cell-based. The settings on record: read-out: Activity.
The nature of data set [7]: Cytotoxicity against human KBVIN cells assessed as cell viability at 10 ug/ml. The format is cell-based. Conditions: read-out: Activity.
A short description of data set [8]: Cytotoxicity against human A549 cells assessed as cell viability at 10 ug/ml. The settings on record: read-out: Activity. In kind it is cell-based.
Data set [9] can be described thus: Potentiation of vincristine-mediated cytotoxicity against human KBVIN cells assessed as reduction in vincristine IC50 at 10 uM after 72 hrs by SRB method relative to control. The format is functional. A digest of the protocol:
(§1)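 IC50 of paclitaxel, vincristine or doxorubicin measured in KBvin cells with and without 10 μM compound; reversal fold = IC50 (drug alone)/IC50 (drug + compound); mean ± SD of three independent experiments; verapamil as reference.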

Data set [10] can be described thus: Potentiation of doxorubicin-mediated cytotoxicity against human KBVIN cells assessed as reduction in doxorubicin IC50 at 10 uM after 72 hrs by SRB method relative to control. The format is functional. A digest of the protocol: as §1
Data set [11] in a line: Potentiation of paclitaxel-mediated cytotoxicity against human KBVIN cells assessed as reduction in paclitaxel IC50 at 10 uM after 72 hrs by SRB method relative to control. The format is functional. A digest of the protocol: as §1
Data set [12] relates to KBVIN. The settings on record: Homo sapiens.
The target in data set [13] is Multidrug resistance-associated protein 1 (Homo sapiens, UniProt P33527). The data set is described as follows: Inhibition of MRP-mediated Fluo3 efflux in human KBVIN cells at 10 uM incubated for 1 hr prior to Fluo3-addition measured after 2 hrs by fluorescence microscopic analysis. In kind it is cell-based. A digest of the protocol:
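KB or KBvin cells pretreated 1 h with compound or DMSO, then Fluo-3 AM (fluorogenic MRP substrate) added for 2 h; intracellular Fluo-3 retention judged by fluorescence microscopy.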

A short description of data set [14]: Potentiation of vincristine-mediated cytotoxicity against human KBVIN cells assessed as reduction in vincristine IC50 at 10 uM after 72 hrs by SRB method relative to verapamil. In kind it is functional. The method, boiled down:
as §1

Multidrug resistance-associated protein 1, sequence (P33527 whole entry): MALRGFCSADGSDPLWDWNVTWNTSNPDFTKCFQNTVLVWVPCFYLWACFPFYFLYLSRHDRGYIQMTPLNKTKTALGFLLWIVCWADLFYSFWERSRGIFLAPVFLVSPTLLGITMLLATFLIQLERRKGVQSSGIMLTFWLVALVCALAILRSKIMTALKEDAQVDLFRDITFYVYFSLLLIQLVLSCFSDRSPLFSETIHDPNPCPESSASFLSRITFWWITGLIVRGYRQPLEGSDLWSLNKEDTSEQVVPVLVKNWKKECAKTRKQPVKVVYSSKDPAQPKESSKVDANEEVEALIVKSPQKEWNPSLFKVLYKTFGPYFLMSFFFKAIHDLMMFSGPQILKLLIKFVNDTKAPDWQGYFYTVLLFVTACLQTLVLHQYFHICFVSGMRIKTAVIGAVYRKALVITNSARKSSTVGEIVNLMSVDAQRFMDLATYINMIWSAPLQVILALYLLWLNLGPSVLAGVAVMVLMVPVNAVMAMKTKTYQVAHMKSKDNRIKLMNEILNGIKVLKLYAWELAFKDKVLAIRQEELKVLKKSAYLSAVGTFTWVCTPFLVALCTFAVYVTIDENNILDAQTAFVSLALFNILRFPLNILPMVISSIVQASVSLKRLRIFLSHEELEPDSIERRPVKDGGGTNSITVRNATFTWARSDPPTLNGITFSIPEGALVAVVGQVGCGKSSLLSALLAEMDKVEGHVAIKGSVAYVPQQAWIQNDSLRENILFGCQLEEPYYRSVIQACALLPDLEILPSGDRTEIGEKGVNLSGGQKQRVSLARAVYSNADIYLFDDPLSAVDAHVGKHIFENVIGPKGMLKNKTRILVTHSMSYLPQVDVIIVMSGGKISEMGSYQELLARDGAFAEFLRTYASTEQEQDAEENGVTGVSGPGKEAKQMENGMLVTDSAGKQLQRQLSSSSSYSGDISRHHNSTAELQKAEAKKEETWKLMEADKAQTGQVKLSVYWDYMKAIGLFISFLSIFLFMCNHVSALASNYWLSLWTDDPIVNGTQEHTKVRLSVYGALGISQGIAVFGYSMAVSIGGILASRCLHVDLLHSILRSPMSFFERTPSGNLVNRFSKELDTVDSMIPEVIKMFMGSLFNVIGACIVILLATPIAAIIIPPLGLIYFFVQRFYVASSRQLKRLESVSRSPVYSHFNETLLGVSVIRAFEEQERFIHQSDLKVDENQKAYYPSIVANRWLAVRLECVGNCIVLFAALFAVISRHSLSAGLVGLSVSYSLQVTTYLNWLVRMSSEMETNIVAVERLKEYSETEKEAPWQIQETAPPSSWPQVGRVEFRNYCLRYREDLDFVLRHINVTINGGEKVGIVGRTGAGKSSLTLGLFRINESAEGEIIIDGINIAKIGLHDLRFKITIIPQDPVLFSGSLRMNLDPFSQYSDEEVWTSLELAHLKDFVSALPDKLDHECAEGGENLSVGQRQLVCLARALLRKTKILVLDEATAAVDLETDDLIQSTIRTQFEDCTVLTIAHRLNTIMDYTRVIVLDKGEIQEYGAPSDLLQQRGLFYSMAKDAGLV

Turning to `COc1cc(C(O)CO)cc(OC)c1OC` (stereo not given), the values for the viability at 10 µM in data set [1] and in data set [2] were 99% and 96.8%, respectively. The values for the viability at 72 h, 10 µM in [3] and in data set [6] were 92.4% and 101%, respectively. Also, the viability at 10 ug/ml in data set [4], in data set [5], in data set [7] and in data set [8] was > 80% throughout.

Take `COc1ccc(CCN(C)CCCC(C#N)(c2ccc(OC)c(OC)c2)C(C)C)cc1OC` (stereo not given) [VERAPAMIL]: the entries for the “fold change (FC)” value in data set [9], in data set [10] and in data set [11] were 97, 6 and 72, respectively.

As to `COc1cc(C(=O)OCC(O[Si](C)(C)C(C)(C)C)c2cc(OC)c(OC)c(OC)c2)cc(OC)c1OC` (stereo not given), the Flu intensity in data set [12] was determined as 184. Besides, the viability at 10 µM is 12.3% in [1] and 70.3% in [2]. Moreover, the viability at 72 h, 10 µM in data set [3] came to 74.3%; in [6], 83.9%. Moreover, the “fold change (FC)” value in data set [9] is 1684; in data set [10], 79; in data set [11], 216. In data set [13], the “inhibition (INH)” value is reported as “Active”. In addition, the viability at 10 ug/ml in data set [4], in data set [5], in data set [7] and in data set [8] was > 80% throughout.

Regarding `COc1cc(C(=O)OCC(OC(=O)c2cc(OC)c(OC)c(OC)c2)c2cc(OC)c(OC)c(OC)c2I)cc(OC)c1OC` (stereo not given), the Flu intensity in data set [12] turned out to be 456. In addition, the viability at 10 µM was 0% in data set [1] and 73.7% in [2]. Moreover, the “fold change (FC)” value in data set [14] is 340; in data set [9], 2285; in data set [10], 156; in data set [11], 141. For the same compound, the viability at 72 h, 10 µM came to 87.1% in [3] and 84.2% in data set [6]. The “inhibition (INH)” value in [13] is recorded as “Not Active”. The viability at 10 ug/ml in data set [4] amounted to 46.6%; in [5] it was 75.4%; in data set [7], 47%; in [8], 56.2%.

On to `C/C=C/C=C/C(=O)OCC(OC(=O)/C=C/C=C/C)c1cc(OC)c(OC)c(OC)c1` (stereo not given), for which the values for the viability at 10 µM in data set [1] and in [2] were 31.3% and 76.8%, respectively. For the same compound, the viability at 72 h, 10 µM in data set [3] was 81.5%; in data set [6], 91.2%. In addition, the viability at 10 ug/ml was 40.8% in [4], 74.7% in data set [5], 50.1% in data set [7] and 49.6% in data set [8].

`C/C=C/C(=O)OCC(OC(=O)CCCCCCCCCCC)c1cc(OC)c(OC)c(OC)c1` (stereo not given): the results for the viability at 10 µM in data set [1] and in data set [2] were 44% and 83.9%, respectively. Moreover, the viability at 72 h, 10 µM in [3] came to 79.9%; in data set [6], 91.1%. The viability at 10 ug/ml in [4] was 41.9%; in data set [5], 76.2%; in data set [7] it was 41.1%; in [8], 51.1%.

Take `COc1cc(C(=O)OCC(O)c2cc(OC)c(OC)c(OC)c2I)cc(OC)c1OC` (stereo not given): in data set [12], the Flu intensity worked out at 226. Also, the viability at 10 µM in [1] is 0%; in [2], 75.7%. In addition, the viability at 72 h, 10 µM came out at 83.3% in data set [3] and 77% in data set [6]. The “fold change (FC)” value in [9] is 798; in [10] it was 51; in data set [11], 164. For the same compound, the viability at 10 ug/ml in data set [4], in [5], in data set [7] and in data set [8] was > 80% in each case.

`COc1cc(C(=O)OCC(O[Si](C)(C)C(C)(C)C)c2cc(OC)c(OC)c(OC)c2I)cc(OC)c1OC` (stereo not given): the viability at 10 µM in data set [1] came out at 19.6%; in [2] it was 58%. In addition, the viability at 72 h, 10 µM worked out at 41% in data set [3] and 64.2% in [6]. Further, the viability at 10 ug/ml in data set [4] was 0%; in [5], 26.1%; in data set [7], 36.7%; in [8] it was 37%.

`COc1cc(C(O)COC(=O)C2CCCCC2)cc(OC)c1OC` (stereo not given): the viability at 10 µM in data set [1] stood at 103%; in [2], 96.7%. In addition, the viability at 72 h, 10 µM was 110% in [3] and 98.9% in data set [6]. The viability at 10 ug/ml in [4], in data set [5], in data set [7] and in data set [8] was > 80% throughout.

`COc1cc(C(O)CO)c(I)c(OC)c1OC` (stereo not given): the figures for the viability at 10 µM in data set [1] and in data set [2] were 91.8% and 97%, respectively. In addition, the viability at 72 h, 10 µM in [3] was determined as 90%; in data set [6] it was 95.1%. Besides, the viability at 10 ug/ml in data set [4], in [5], in data set [7] and in data set [8] was > 80% throughout.

Consider `COc1ccc(/C=C/C(=O)OCC(OC(=O)/C=C/c2ccccc2)c2cc(OC)c(OC)c(OC)c2I)cc1OC` (stereo not given), for which the Flu intensity in [12] stood at 414. Also, the viability at 10 µM in data set [1] was found to be 0%; in data set [2], 76.5%. Further, the viability at 72 h, 10 µM was found to be 95.3% in [3] and 85.9% in [6]. The “fold change (FC)” value in data set [9] is reported as 620; in [10], 23; in [11], 166. In addition, the viability at 10 ug/ml in [4], in data set [5], in data set [7] and in [8] was > 80% each time.

For the compound `COc1cc(C(COC(C)=O)OC(C)=O)cc(OC)c1OC` (stereo not given), the viability at 10 µM in [1] turned out to be 92%; in data set [2], 96%. In addition, the values for the viability at 72 h, 10 µM in data set [3] and in data set [6] were 91.5% and 98%, respectively. In addition, the viability at 10 ug/ml in data set [4], in [5], in data set [7] and in data set [8] was > 80% each time.

(Values after ChEMBL document CHEMBL2203070, “1-(3,4,5-Trimethoxyphenyl)ethane-1,2-diyl esters, a novel compound class with potent chemoreversal activity” (Bioorg Med Chem Lett, 2012).)
